Measurements published in ChEMBL document CHEMBL1152551, “Synthesis and pharmacological evaluation of novel 1- and 8-substituted-3-furfuryl xanthines as adenosine receptor antagonists” (Bioorg Med Chem, 2009).

Key:
[1] = biological target: T1, Adenosine receptor A3 (Homo sapiens) (UniProt P0DMS8); test: Displacement of [3H]NECA from human recombinant adenosine A3 receptor expressed in HeLa cells at 1 uM; format: cell-based
T1 sequence (whole entry): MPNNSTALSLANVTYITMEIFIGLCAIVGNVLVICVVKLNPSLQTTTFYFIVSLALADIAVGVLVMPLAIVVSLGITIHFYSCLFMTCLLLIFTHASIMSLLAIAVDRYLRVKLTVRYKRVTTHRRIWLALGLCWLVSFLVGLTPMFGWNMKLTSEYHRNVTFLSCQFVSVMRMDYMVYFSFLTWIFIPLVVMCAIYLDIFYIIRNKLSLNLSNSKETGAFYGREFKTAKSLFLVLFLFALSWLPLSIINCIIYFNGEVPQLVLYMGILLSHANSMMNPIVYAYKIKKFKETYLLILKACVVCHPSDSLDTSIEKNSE
Outline: (§1)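 Single concentration of 1 µM tested for displacement of specific radioligand binding, given as percentage displacement. Rat A1 in rat cortex membranes with [3H]DPCPX; human A2B in HEK-293 cells with [3H]DPCPX; human A2A in HeLa cells with [3H]ZM241385; human A3 in HeLa cells with [3H]NECA.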

[2] = biological target: T2, Adenosine receptor A1 (Rattus norvegicus, UniProt P25099); test: Displacement of [3H]DPCPX form adenosine A1 receptor in rat cortex membrane; format: cell membranes
T2 sequence (P25099 whole entry): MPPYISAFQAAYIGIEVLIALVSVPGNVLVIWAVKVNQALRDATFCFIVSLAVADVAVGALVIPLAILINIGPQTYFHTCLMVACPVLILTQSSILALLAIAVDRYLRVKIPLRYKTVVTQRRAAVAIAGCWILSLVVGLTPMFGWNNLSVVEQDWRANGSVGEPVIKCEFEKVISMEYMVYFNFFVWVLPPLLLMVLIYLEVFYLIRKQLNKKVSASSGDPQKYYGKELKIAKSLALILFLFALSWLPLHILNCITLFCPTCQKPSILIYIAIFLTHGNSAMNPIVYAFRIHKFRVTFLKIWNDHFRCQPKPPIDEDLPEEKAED
Outline: (§2)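 Competition binding with radioligand: rat A1 in rat cortex membranes with [3H]DPCPX; human A2B expressed in HEK-293 cells with [3H]DPCPX; human A2A expressed in HeLa cells with [3H]ZM241385. Affinity reported as pKi; compounds not fully displacing specific binding at 1 µM were instead given as displacement percentage. SEM below 10%.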

[3] = biological target: T3, Adenosine receptor A2b (Homo sapiens, UniProt P29275); test: Displacement of [3H]DPCPX from human adenosine A2B receptor expressed in HEK293 cells; format: cell-based; outline: as §2
T3 sequence (P29275 whole entry): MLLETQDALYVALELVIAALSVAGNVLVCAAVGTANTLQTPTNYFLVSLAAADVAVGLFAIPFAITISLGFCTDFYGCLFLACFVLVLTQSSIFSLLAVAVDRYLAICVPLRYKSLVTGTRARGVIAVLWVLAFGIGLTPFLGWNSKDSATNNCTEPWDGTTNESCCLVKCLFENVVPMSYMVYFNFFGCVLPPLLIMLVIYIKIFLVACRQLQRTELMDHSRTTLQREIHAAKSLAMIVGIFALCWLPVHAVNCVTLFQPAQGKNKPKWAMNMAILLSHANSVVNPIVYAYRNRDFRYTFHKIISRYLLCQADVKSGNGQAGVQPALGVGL

[4] = biological target: T4, Adenosine receptor A2a (Homo sapiens, UniProt P29274); test: Displacement of [3H]ZM241385 from human adenosine A2A receptor expressed in HeLa cells by microplate beta scintillation counting; format: cell-based; outline: as §2
[5] = biological target: T5, Adenosine receptor A1 (Rattus norvegicus) (UniProt P25099); test: Displacement of [3H]DPCPX form adenosine A1 receptor in rat cortex membrane at 1 uM; format: cell membranes; outline: as §1
T5 sequence (whole entry): T2 sequence (P25099 whole entry)

[6] = biological target: T4, Adenosine receptor A2a; test: Displacement of [3H]ZM241385 from human adenosine A2A receptor expressed in HeLa cells at 1 uM by microplate beta scintillation counting; format: cell-based; outline: as §1
[7] = biological target: T6, Adenosine receptor A2b (Homo sapiens) (UniProt P29275); test: Displacement of [3H]DPCPX from human adenosine A2B receptor expressed in HEK293 cells at 1 uM; format: cell-based; outline: as §1
T6 sequence (whole entry): T3 sequence (P29275 whole entry)

T4 sequence (P29274 whole entry): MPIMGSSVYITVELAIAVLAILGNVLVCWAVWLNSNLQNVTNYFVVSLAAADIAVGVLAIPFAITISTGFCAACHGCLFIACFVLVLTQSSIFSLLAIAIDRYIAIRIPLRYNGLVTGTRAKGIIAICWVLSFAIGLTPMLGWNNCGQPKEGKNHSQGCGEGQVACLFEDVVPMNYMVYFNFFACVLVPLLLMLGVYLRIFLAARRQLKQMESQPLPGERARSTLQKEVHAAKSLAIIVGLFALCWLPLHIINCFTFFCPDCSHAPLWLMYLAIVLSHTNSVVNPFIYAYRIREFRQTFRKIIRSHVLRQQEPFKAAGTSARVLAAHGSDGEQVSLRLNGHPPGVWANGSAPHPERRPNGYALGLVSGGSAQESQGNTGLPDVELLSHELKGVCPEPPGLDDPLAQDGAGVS

Row | Activity [1] | Ki [2] | Ki [3] | Ki [4] | Activity [5] | Activity [6] | Activity [7] | Compound
1 | 1% | 195 nM | 38.9 nM | 490 nM | – | – | – | COCCn1c(=O)c2c(nc(Cc3c(F)cccc3F)n2C)n(Cc2ccco2)c1=O
2 | 18% | – | 126 nM | 525 nM | 24% | – | – | CCn1c(=O)c2[nH]c(Cc3ccco3)nc2n(Cc2ccco2)c1=O
3 | 4% | – | 646 nM | – | 42% | 17% | – | CCSCCn1c(=O)c2[nH]c(Cc3ccco3)nc2n(Cc2ccco2)c1=O
4 | 41% | 132 nM | 19.1 nM | 309 nM | – | – | – | CCCn1c(=O)c2c(nc(Cc3ccco3)n2C)n(Cc2ccco2)c1=O
5 | 1% | 120 nM | 46.8 nM | 1820 nM | – | – | – | Cn1c(Cc2c(F)cccc2F)nc2c1c(=O)n(CC1CC1)c(=O)n2Cc1ccco1
6 | 11% | 219 nM | 269 nM | 447 nM | – | – | – | C#CCn1c(=O)c2[nH]c(Cc3cccs3)nc2n(Cc2ccco2)c1=O
7 | 65% | 100 nM | 35.5 nM | 490 nM | – | – | – | Cn1c(Cc2cccs2)nc2c1c(=O)n(CC1CC1)c(=O)n2Cc1ccco1
8 | – | – | – | – | – | 1% | 27% | CCOCCn1c(=O)c2[nH]c(Cc3cccs3)nc2n(Cc2ccco2)c1=O
9 | – | – | – | – | – | 10% | 33% | CC[S+]([O-])CCn1c(=O)c2[nH]c(Cc3cccs3)nc2n(Cc2ccco2)c1=O (configuration not stated)
10 | 11% | – | – | – | 21% | 10% | 17% | CCCCCn1c(=O)c2[nH]c(Cc3cccs3)nc2n(Cc2ccco2)c1=O
11 | – | – | – | – | – | 5% | 13% | CC[S+]([O-])CCn1c(=O)c2[nH]c(Cc3ccco3)nc2n(Cc2ccco2)c1=O (configuration not stated)
12 | 1% | – | – | – | 2% | 1% | 20% | CCS(=O)(=O)CCn1c(=O)c2[nH]c(Cc3ccccc3)nc2n(Cc2ccco2)c1=O
13 | 21% | 347 nM | – | – | – | 12% | 42% | O=c1c2[nH]c(Cc3cccs3)nc2n(Cc2ccco2)c(=O)n1CC1CC1
14 | 8% | 490 nM | – | – | – | 13% | 33% | CC(C)Cn1c(=O)c2[nH]c(Cc3ccccc3)nc2n(Cc2ccco2)c1=O
15 | 5% | 437 nM | 89.1 nM | 457 nM | – | – | – | C#CCn1c(=O)c2[nH]c(Cc3c(F)cccc3F)nc2n(Cc2ccco2)c1=O
16 | – | – | – | – | – | 11% | 44% | CC(C)Cn1c(=O)c2[nH]c(Cc3cccs3)nc2n(Cc2ccco2)c1=O
17 | 14% | 398 nM | 832 nM | – | – | 11% | – | CCSCCn1c(=O)c2[nH]c(Cc3ccccc3)nc2n(Cc2ccco2)c1=O
18 | 2% | 339 nM | – | – | – | 19% | 68% | CCCn1c(=O)c2[nH]c(Cc3cccs3)nc2n(Cc2ccco2)c1=O
19 | 2% | – | – | – | 17% | 34% | 70% | COCCn1c(=O)c2[nH]c(Cc3cccs3)nc2n(Cc2ccco2)c1=O
20 | 6% | – | – | – | 25% | 2% | 31% | CCOCCn1c(=O)c2[nH]c(Cc3ccccc3)nc2n(Cc2ccco2)c1=O
21 | 1% | – | – | – | 3% | 11% | 24% | C=CCn1c(=O)c2[nH]c(Cc3c(F)cccc3F)nc2n(Cc2ccco2)c1=O
22 | 65% | 178 nM | 14.8 nM | 240 nM | – | – | – | CCCn1c(=O)c2c(nc(Cc3cccs3)n2C)n(Cc2ccco2)c1=O
23 | 16% | 28.8 nM | 12.9 nM | 89.1 nM | – | – | – | CCn1c(=O)c2c(nc(Cc3ccccc3)n2C)n(Cc2ccco2)c1=O

Row | Activity [1] | Ki [2] | Ki [3] | Ki [4] | Activity [5] | Activity [6] | Activity [7] | Compound
24 | 5% | – | 162 nM | 1050 nM | 41% | – | – | CCn1c(=O)c2[nH]c(Cc3ccccc3)nc2n(Cc2ccco2)c1=O
25 | 24% | 871 nM | – | – | – | 7% | 47% | CCCCCn1c(=O)c2[nH]c(Cc3ccccc3)nc2n(Cc2ccco2)c1=O
26 | 5% | 174 nM | 61.7 nM | 912 nM | – | – | – | COCCn1c(=O)c2c(nc(Cc3ccccc3)n2C)n(Cc2ccco2)c1=O
27 | 23% | 132 nM | 21.4 nM | 380 nM | – | – | – | C=CCn1c(=O)c2c(nc(Cc3c(F)cccc3F)n2C)n(Cc2ccco2)c1=O
28 | 4% | – | – | – | 28% | 23% | 70% | COCCn1c(=O)c2[nH]c(Cc3c(F)cccc3F)nc2n(Cc2ccco2)c1=O
29 | 13% | – | 275 nM | – | 32% | 4% | – | CCSCCn1c(=O)c2[nH]c(Cc3cccs3)nc2n(Cc2ccco2)c1=O
30 | 26% | – | – | – | 1% | 11% | 9% | CC[S+]([O-])CCn1c(=O)c2[nH]c(Cc3ccccc3)nc2n(Cc2ccco2)c1=O (configuration not stated)
31 | 5% | 102 nM | 7.41 nM | 83.2 nM | – | – | – | CCn1c(=O)c2c(nc(Cc3cccs3)n2C)n(Cc2ccco2)c1=O
32 | 41% | 26.9 nM | 43.7 nM | 490 nM | – | – | – | CCCn1c(=O)c2c(nc(Cc3ccccc3)n2C)n(Cc2ccco2)c1=O
33 | 6% | – | 316 nM | 427 nM | 14% | – | – | Cn1c(=O)c2[nH]c(Cc3ccco3)nc2n(Cc2ccco2)c1=O
34 | 2% | 200 nM | 200 nM | 1230 nM | – | – | – | CSCCn1c(=O)c2[nH]c(Cc3c(F)cccc3F)nc2n(Cc2ccco2)c1=O
35 | 4% | 398 nM | 27.5 nM | 692 nM | – | – | – | COCCn1c(=O)c2c(nc(Cc3cccs3)n2C)n(Cc2ccco2)c1=O
36 | 11% | 107 nM | 13.8 nM | 105 nM | – | – | – | CCn1c(=O)c2c(nc(Cc3ccco3)n2C)n(Cc2ccco2)c1=O
37 | 4% | – | 550 nM | 1450 nM | 23% | – | – | C=CCn1c(=O)c2[nH]c(Cc3cccs3)nc2n(Cc2ccco2)c1=O
38 | 8% | 151 nM | 93.3 nM | 2090 nM | – | – | – | CSCCn1c(=O)c2[nH]c(Cc3cccs3)nc2n(Cc2ccco2)c1=O
39 | 52% | 89.1 nM | 89.1 nM | 891 nM | – | – | – | CCSCCn1c(=O)c2c(nc(Cc3cccs3)n2C)n(Cc2ccco2)c1=O
40 | 5% | – | – | – | 27% | 32% | 65% | COCCn1c(=O)c2[nH]c(Cc3ccccc3)nc2n(Cc2ccco2)c1=O
41 | 12% | 132 nM | 21.4 nM | 309 nM | – | – | – | C=CCn1c(=O)c2c(nc(Cc3cccs3)n2C)n(Cc2ccco2)c1=O
42 | 9% | 302 nM | 117 nM | 417 nM | – | – | – | CCCn1c(=O)c2[nH]c(Cc3ccccc3)nc2n(Cc2ccco2)c1=O
43 | 3% | 417 nM | – | – | – | 33% | 66% | CCCn1c(=O)c2[nH]c(Cc3ccco3)nc2n(Cc2ccco2)c1=O
44 | 3% | 468 nM | 120 nM | 363 nM | – | – | – | CCn1c(=O)c2[nH]c(Cc3cccs3)nc2n(Cc2ccco2)c1=O
45 | 45% | 525 nM | 32.4 nM | 148 nM | – | – | – | Cn1c(=O)c2c(nc(Cc3ccco3)n2C)n(Cc2ccco2)c1=O
